What is called inhibition is the drop in the measured response relative to a control, in per cent.

About 2,000 (1%) of roughly 200,000 compounds were called active. For the sample, actives were picked, then their nearest neighbours and some compounds at random. A number with no mark means an inactive call.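 The calls were made as follows: active = inhibition above the campaign mean inhibition of all tested compounds plus 3 SD (cut at about 20% in these data); inactive = the rest.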

Chain of Neuropeptide Y receptor type 1 (Homo sapiens) (P25929 whole entry, looked up): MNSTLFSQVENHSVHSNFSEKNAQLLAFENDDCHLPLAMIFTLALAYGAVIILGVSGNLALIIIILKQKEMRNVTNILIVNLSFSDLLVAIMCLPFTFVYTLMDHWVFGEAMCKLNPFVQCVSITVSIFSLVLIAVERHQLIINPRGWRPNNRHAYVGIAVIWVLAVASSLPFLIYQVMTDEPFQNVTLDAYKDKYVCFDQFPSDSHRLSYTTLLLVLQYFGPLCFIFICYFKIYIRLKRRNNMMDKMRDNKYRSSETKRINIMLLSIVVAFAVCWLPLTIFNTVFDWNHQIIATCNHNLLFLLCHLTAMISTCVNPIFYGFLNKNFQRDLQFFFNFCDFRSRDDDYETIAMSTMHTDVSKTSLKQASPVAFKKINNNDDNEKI

This assay addresses Neuropeptide Y receptor type 1 (Homo sapiens) (UniProt P25929). As to the kind of experiment: NPY-Y1 receptor antagonists, primary screen, cell-based (AID 1040).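 Also: 0% = DMSO wells given NPY plus isoproterenol and 100% = isoproterenol alone without NPY.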 The following applies: HEK293-CNG Y1 cells, membrane potential fluorescence; at 3.6 µM; active compounds read high; NPY at EC95, then isoproterenol. Put shortly: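 Material: HEK293 cells with Y1 receptor plus CNG channel; times: compound incubation 1 h at room temperature, readout 45 min post-stimulation; signal: fluorescence, membrane potential probe; read-out basis: fluorescence ratio normalized to % inhibition between controls; benchmarks: full-block control isoproterenol-only wells, zero-block control NPY plus isoproterenol wells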
Consider `CCCCCOC(=O)c1ccc(N2C(=O)C3C4C=CC(C4)C3C2=O)cc1` (stereo not given), for which the inhibition is -0.77%.

Turning to `CS(=O)(=O)N(CC(=O)N1CCCC1)Cc1ccccc1`, the inhibition is 1.29%.

Regarding `CCCCCCC(=O)Nc1nc(C)c(-c2csc(Nc3cccc(OC)c3)n2)s1`, the inhibition was 28.2% (active).

Take `O=C(Nc1ccccc1N1CCCCC1)c1cccc(F)c1`: the inhibition is 13.7%.

`O=C(Cc1cccs1)N(CC1CCCO1)C1(C(=O)NC2CCCCC2)CCCCC1` (stereo not given): the inhibition was 50.3% (active).

Consider `Cc1ccc(-c2nnc(SCC(=O)N/N=C/c3cccs3)n2-c2ccc(C)cc2)cc1`, for which the inhibition was 0.85%.

With `NNC(=O)c1cnn(-c2ccccc2)c1C(F)(F)F`, the inhibition was 3.72%.

For the compound `Cc1ccccc1NC(=O)NC1(C(=O)N2CCCC2)CCCCC1`, the inhibition was 0.5%.

Regarding `COC(=O)c1ccc(C2C(Oc3ccccc3C)C(=O)N2CCc2ccc(OC)c(OC)c2)cc1` (stereo not given), the inhibition is 8.91%.

On to `CCc1cccc(NC(=O)CCNS(=O)(=O)c2cccc3nonc23)c1`, for which the inhibition was 0.89%.

As to `CCCCCCC(=O)Nc1nc(C)c(-c2csc(Nc3cc(Cl)ccc3OC)n2)s1`, the inhibition is 11.2%.

Take `O=C(NCc1ccco1)c1nn2cccnc2c1Cl`: the inhibition was 1.08%.

As for `CC(Oc1ccc(Br)cc1Br)C(=O)NC1CCCC1` (stereo not given), the inhibition was 7.12%.

For the compound `COCCNC(=O)C(c1ccc(C)o1)N(Cc1ccccc1)C(=O)Cn1nnc2ccccc21` (stereo not given), the inhibition is 7.77%.

On to `CC(Nc1nc(N2CCN(CCO)CC2)nc2ccccc12)c1ccccc1` (stereo not given), for which the inhibition was 22.2% (active).

Consider `CCCC(=O)Nc1nc2ccc(NC(=O)c3cccnc3)cc2s1`, for which the inhibition was 2.46%.

For `COc1ccccc1C1C2=C(COC2=O)Nc2cc3c(cc21)OCO3` (stereo not given), the inhibition was 36.2% (active).

With `O=c1c2ccccc2c(-c2ccccc2)nn1-c1ccccn1`, the inhibition is 4.37%.

`C/C(=N\NC(=S)NCc1ccccc1)c1ccc(Cl)cc1`: the inhibition is 21.7% (active).

As for `COc1ccc(C(=O)CSc2nnc(COc3ccccc3)n2Cc2ccco2)cc1`, the inhibition was 24.4% (active).

Regarding `Cc1nc([N+](=O)[O-])c(NCCCO)n1Cc1ccccc1`, the inhibition is -2.13%.

On to `CCC1CCCCN1C(=O)CSc1nc2c(c(=O)n(C)c(=O)n2C)n1C` (stereo not given), for which the inhibition is 4.16%.

On to `COc1ccc(C(=O)NC(Cc2ccc(OC(=O)c3ccc(OC)cc3)cc2)C(=O)O)cc1` (stereo not given), for which the inhibition is 3.87%.

As to `COc1ccc(Cc2nnc(N/N=C/c3ccccc3O)[nH]c2=O)cc1OC`, the inhibition is 7.54%.

In the case of `CN(C)CCNC(=O)/C(=C/c1cccc([N+](=O)[O-])c1)NC(=O)c1ccccc1`, the inhibition is 2.65%.

Take `COc1cccc(OC)c1C(=O)NC(=S)Nc1ccc(N2CCOCC2)c(Cl)c1`: the inhibition is 9.33%.

As for `Cc1nn(C)c(C)c1Sc1ccccc1N`, the inhibition is -0.64%.

For the compound `O=C(NCC1CCCO1)c1ccc2ccccc2n1` (stereo not given), the inhibition is 2.64%.

For the compound `O=C1c2cccnc2C(Nc2ccc(S(=O)(=O)N3CCCCCC3)cc2)N1Cc1ccccc1` (stereo not given), the inhibition was 30.7% (active).

As for `C/C(=N\NC(=S)NCc1ccccc1)C1CCCCC1`, the inhibition was 3.71%.

As to `OCC1(Cc2ccccc2)CCN(Cc2cc3ccccc3o2)CC1`, the inhibition is 9.75%.

As for `CCCCc1c(O)nc2n(c1=O)CCS2`, the inhibition was 20.6% (active).

For the compound `O=C1c2cccc3cccc(c23)C(=O)N1CCCCCc1n[nH]c(=S)o1`, the inhibition was 5.39%.

Turning to `Cc1ccc(C(=O)N2CCCC(c3ccccc3)=N2)cc1`, the inhibition was 0.71%.

`Cc1ccc(/C=N/NC(=O)c2sccc2OCc2ccc(F)cc2)cc1`: the inhibition is 27.2% (active).

In the case of `CC1(C)C2CC=C(/C=N/NC(=O)C3CC3)C1C2` (stereo not given), the inhibition was 4.14%.

As for `Cc1ccc(N2C(=O)C3CC3C2=O)cc1` (stereo not given), the inhibition was -4.56%.

`O=C(NC(c1ccccc1)c1ccccc1)N1CCN(CCO)CC1`: the inhibition was 3.34%.

Take `COc1ccc(/C=N/NC(=O)Cn2cc(C(F)(F)F)ccc2=O)cc1`: the inhibition was 0.12%.

For `Cc1cccc(NC(=S)Nc2ccc(Cl)c(Cl)c2)c1`, the inhibition is 1.7%.

`CN1CCN(C(=O)/C(=C\c2cccs2)NC(=O)c2cccs2)CC1`: the inhibition was -0.85%.

As to `O=S(=O)(Cc1ccccc1)c1nc2ccccc2n1Cc1ccccn1`, the inhibition was -1.06%.

For `CN(C)CCCCCN(C)Cc1cc2ccccc2o1`, the inhibition was 22.6% (active).

With `COc1ccc(-n2nc(C(=O)Nc3cc(OC)c(OC)c(OC)c3)c3ccccc3c2=O)c(OC)c1`, the inhibition is 1.85%.

With `O=C(Nc1ccncc1)c1cc2ccccc2o1`, the inhibition is -5.2%.

Turning to `CCCc1[nH]nc2c1C(c1c(C)nn(-c3ccccc3)c1Cl)C(C#N)=C(N)O2` (stereo not given), the inhibition is -1.69%.

As to `Cc1ccc(C)c2[nH]c(=O)c(CCNC(=O)c3cccs3)cc12`, the inhibition was 1.69%.

For `Cc1cccc(C)c1OCC(O)CN1CCCCC1` (stereo not given), the inhibition is 6.39%.

With `C=CCSc1nc2c(c(=O)[nH]1)C(C(C)C)C(C#N)=C(N)O2` (stereo not given), the inhibition is 77.2% (active).

Turning to `Cc1c(CN2CCCC(C(=O)c3cccc(Cl)c3)C2)c(=O)n(-c2ccccc2)n1C` (stereo not given), the inhibition is -2.25%.

Turning to `COc1ccc(C(CC(=O)O)NC(=O)Cc2ccccc2)cc1` (stereo not given), the inhibition was -4.05%.

As for `Cc1nnc(SCC(=O)N2c3ccccc3C(C)(c3ccc(Cl)cc3)CC2(C)C)s1` (stereo not given), the inhibition is 16.7%.

As to `Fc1ccc2nc(-c3ccccc3)nc(SCc3nnc(-c4ccccc4)o3)c2c1`, the inhibition is 2.58%.

For `O=C(Nc1ccc(NC(=O)c2ccco2)c(Cl)c1)c1cccc([N+](=O)[O-])c1`, the inhibition was 0.59%.

In the case of `COc1cccc(CNCCc2c[nH]c3ccccc23)c1OCc1ccccc1F`, the inhibition is 21.9% (active).

Take `CC(C)C(c1nnnn1C1CCCC1)N1CCN(c2ccccc2F)CC1` (stereo not given): the inhibition is 10.8%.

`CC(=O)Nc1nc2ccccc2n1Cc1ccc(C)cc1`: the inhibition is 6.94%.

`Cc1ccc(C(=O)NC(=S)Nc2ccc(N3CCOCC3)cc2)cc1`: the inhibition is -3.91%.

Consider `Cc1nc(Nc2ccc(S(=O)(=O)N3CCCC3)cc2)c2nnn(Cc3ccccc3)c2n1`, for which the inhibition was -11%.

As for `Cc1ccc(SCC(=O)c2sc(-c3ccccc3)nc2C)cc1`, the inhibition is 8.05%.

For `O=C(COC(=O)C1CC2C=CC1C2)Nc1ccccc1` (stereo not given), the inhibition was -2.39%.

Turning to `COc1ccccc1N(C(=O)Cn1nnc2ccccc21)C(C(=O)NCc1ccco1)c1ccc(C)o1` (stereo not given), the inhibition is 21.5% (active).

Turning to `CCN1CCN(c2c(Cl)cccc2NC(=O)c2ccc(Br)o2)CC1`, the inhibition is 23.8% (active).

As for `CCCc1[nH]nc2c1C(c1ccc(Br)s1)C(C#N)=C(N)O2` (stereo not given), the inhibition was 68.6% (active).

Consider `Cc1cccc2cc(CN(Cc3cccs3)C(=S)NCc3ccco3)c(=O)[nH]c12`, for which the inhibition was -4.05%.

With `COc1ccc(Sc2nc(-c3ccccc3)ncc2OC)cc1`, the inhibition was 3.64%.

For `CCOC(=O)c1cn(Cc2cccc(C)c2)nn1`, the inhibition is -0.81%.

Turning to `O=C1C2N=NN(CC(=O)N3N=C(c4cccc5ccccc45)CC3c3ccccc3)C2C(=O)N1c1ccccc1` (stereo not given), the inhibition is 6.21%.

For the compound `Cc1ccc(C(C(=O)NCc2ccco2)N(CC2CCCO2)C(=O)Cn2nnc3ccccc32)cc1` (stereo not given), the inhibition is 2.99%.

As for `O=C(c1ccc(CSc2ccccc2)cc1)N1CCCCCC1`, the inhibition was -0.16%.

With `Oc1ccccc1C=NC1CCCCC1N=Cc1ccccc1O` (stereo not given), the inhibition is 4.16%.

Consider `O=C(NCc1ccccn1)c1cc(-c2ccccc2Cl)on1`, for which the inhibition was 9.55%.

Regarding `CCNC(=O)COC(=O)/C=C/c1c(C)nn(Cc2cccc(OC)c2)c1Cl`, the inhibition is 9.4%.

In the case of `O=C(CC1SCCNC1=O)Nc1ccc(Cl)cc1` (stereo not given), the inhibition is 6.74%.

Take `CN(C)CCCO/N=C(\c1ccccc1)c1ccncc1`: the inhibition was -1.1%.

As to `COc1ccc(C2Nc3ccccc3C(=O)N2c2ccc(F)cc2)cc1Cn1nnc2ccccc21` (stereo not given), the inhibition is -0.97%.

Take `O=C(CCc1nnc(CCCCc2ccccc2)o1)NC(c1cccnc1)C(F)(F)F` (stereo not given): the inhibition is 3.83%.

In the case of `c1ccc2[nH]c(-c3nc4ccccc4[nH]3)nc2c1`, the inhibition was 0.38%.

With `Cc1ccc(OCC(=O)NC(C)c2ccccc2)c([N+](=O)[O-])n1` (stereo not given), the inhibition was 19.9%.

`COc1ccccc1N1CCN(C(=O)CN(Cc2ccc(Cl)cc2)S(C)(=O)=O)CC1`: the inhibition is 20.4% (active).

For `C/C(=N/O)c1ccc(N2C(=O)C3C4C=CC(C3C2=O)C2C3C(=O)N(c5ccc(/C(C)=N/O)cc5)C(=O)C3C42)cc1` (stereo not given), the inhibition was 20.7% (active).

On to `Cc1ccc2nc(-c3ccncc3)cc(C(=O)Nc3ccc4c(c3)OCCO4)c2c1`, for which the inhibition is 4.85%.

On to `c1ccc(-c2oc3ncnc(N4CCOCC4)c3c2-c2ccccc2)cc1`, for which the inhibition was 4.24%.

Take `OCCC1CN(Cc2cnc(-c3ccccc3)s2)CCN1CCc1ccccc1` (stereo not given): the inhibition was -0.62%.

On to `CCCCNC(=O)c1onc(CSc2cccc(OC)c2)c1C(=O)O`, for which the inhibition was 28.4% (active).

With `CCC(=O)Nc1cccc(NC(=O)CSc2nnnn2C2CCCC2)c1`, the inhibition was 3.57%.

As to `COc1ccc(C(CCNCc2ccccc2F)c2ccc(F)cc2)cc1` (stereo not given), the inhibition is 9.35%.

Take `c1ccc2c(NC3C4CC5CC(C4)CC3C5)nc(N3CCOCC3)nc2c1` (stereo not given): the inhibition was 31.8% (active).

As for `CCS(=O)(=O)n1nc(-c2ccc(OC)cc2)nc1SC`, the inhibition is 3.74%.

Take `COc1ccc2[nH]c3c(=O)n(Cc4ccco4)cnc3c2c1`: the inhibition was 1.7%.

As to `ClC1(Cl)CC1CSc1ncn[nH]1` (stereo not given), the inhibition is 3.1%.

Turning to `CCCOC(=O)c1[nH]c2c(c1C)C(=O)CC(c1cc(OC)c(OC)c(OC)c1)C2` (stereo not given), the inhibition is -8.2%.

`O=C(c1cc(-c2cccc(O)c2)on1)N1CCc2ccccc2C1`: the inhibition is 2.12%.

For `CCOc1ccc(C(CCc2ccccc2)NC(=O)c2ccc(OC)c(OC)c2)cc1OCC` (stereo not given), the inhibition was -0.85%.

Take `COc1ccc(C(=O)Nc2c(Cl)cc(Cl)cc2C(=O)N2CCC(C)CC2)cc1`: the inhibition is 7.28%.

`C/C(=N\Nc1ncc(Cl)cc1Cl)c1cccs1`: the inhibition was 4.59%.

Take `Cn1cnnc1SCC(=O)NNC(=O)COc1ccc(Br)cc1`: the inhibition was 10.5%.

Consider `NS(=O)(=O)c1ccc(CCNC(=O)c2ccc([N+](=O)[O-])cc2[N+](=O)[O-])cc1`, for which the inhibition was 0.19%.

Take `CS/C(=C\[N+](=O)[O-])Nc1ccc(C)cc1`: the inhibition is 10.6%.

Regarding `CC(=O)Oc1ccccc1C1=NN(C(C)=O)C(c2ccccc2)C1` (stereo not given), the inhibition was 1.31%.

The values are drawn from PubChem BioAssay AID1040 (The Scripps Research Institute Molecular Screening Center, 2008).
